# Compounds with a hit are over-represented: about 2.2% of the library has one in this group of screens.
# MT stabilizer: microtubule stabilizers in HeLa cells; HeLa tubulin immunostaining HCS, 24 h; share of cells brighter than vehicle mean+2SD; % tubulin-high responders, % at 10 µM; hit rate 0.83% among 200,000; AID 2205;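 active = plate Z-score above 3 for both tubulin-high and condensed-nucleus cell shares, with cell loss under 80%, at 10 µM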;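 also: anti alpha tubulin signal scored within the nucleus-defined area of each cell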
# BaF3 parental: counter-screen for JAK2V617F inhibitors: parental Ba/F3 viability inhibitors. CellTiter-Glo ATP luminescence. inhibition, % at 5.6 µM. hit rate 1.1% among 220,000. AID 1486;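 active = inhibition above a per-campaign cutoff, the mean inhibition of all tested compounds plus 3 SD, cut at about 27% in these data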;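 also: 0% = DMSO wells and 100% = JAK Inhibitor I control wells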
# IEC-6 tox: counter-screen for KLF5 inhibitors: cytotoxicity in IEC-6 cells. hit rate 0.78% among 290,000. IEC-6 cytotoxicity, luminescence viability. inhibition, % at 5 µM. AID 1825; in the data active = inhibition above about 22%;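 also: 0% = plate median of test compound wells and 100% = cytotoxic reference compound wells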
# Ba/F3 V617F tox: loss of viability in JAK2V617F-driven Ba/F3 cells | Ba/F3 EpoR-JAK2V617F viability, ATP luminescence | inhibition, % at 5.6 µM | hit rate 1.1% among 220,000 | AID 1446;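 active = inhibition above the campaign mean plus 3 SD over all tested compounds, cut at about 24% in these data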;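 also: cytokine-independent growth of Ba/F3 cells driven by EpoR plus mutant JAK2; 0% = DMSO-treated cells and 100% = JAK inhibitor I control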
# bCat nuc transl: beta-catenin nuclear translocation modulation | nuclear translocation activity, % at 5 µM | AID 1665 | HeLa beta-catenin nuclear translocation, immunofluorescence imaging | hit rate 0.3% among 190,000;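 active = nuclear translocation activity above 50% at 5 µM, with a well cell count of 50 or more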;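 also: per-cell ratio of nuclear to cytoplasmic median beta-catenin stain intensity; plate controls were DMSO negative control for no effect and GSK-3 inhibitor IX positive control for full effect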
#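 Technique: fluorescence imaging of beta-catenin antibody stain plus DAPI / Material: human HeLa cell line / Incubation: compound treatment 24 h, 37°C, 5% CO2 / Read-out basis: % activation of per-cell nuclear versus cytoplasmic median beta-catenin signal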
# APP transl inh: APP translation inhibition; SH-SY5Y APP 5'UTR-luciferase reporter, luminescence; inhibition, % at 2 µM; hit rate 0.82% among 190,000;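 active = inhibition above a set limit, derived from the sample mean plus 3 SD, cut at about 45% in these data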
# * = called active by the depositor; . = not tested or not shown.
SMILES,MT stabilizer,BaF3 parental,IEC-6 tox,Ba/F3 V617F tox,bCat nuc transl,APP transl inh
CCC(=O)NC(c1ccco1)c1cc(Cl)c2cccnc2c1O (stereo not given),0.8,9.0,-5.0,-0.1,1.2,-4.0
Cc1cc(C(=O)NC2CC(C)(C)Cc3c2cnn3-c2ccccc2)n(C)n1 (stereo not given),.,.,6.2,.,.,.
O=C(Nc1nnc(SCc2ccc(F)cc2)s1)c1ccccn1,2.5,14.2,77.6*,2.6,0.3,43.9
CC(C)(C)c1ccc(/C=N/Nc2nncn2N)cc1,.,.,-6.4,.,.,.
Nc1nc(N)c2c(ccc3nccc32)[nH]1,.,101.7*,70.8*,93.7*,-3.6,.
CCOC(=O)C1(Cc2cccc(F)c2)CCN(Cc2cnn(CC)c2C)CC1,0.6,4.8,-3.5,-1.5,1.6,9.7
CCCNC(=O)COc1ccc(-c2nn(C)c(=O)c3ccccc23)cc1,.,.,6.8,.,.,.
COc1cc(/C=N/O)ccc1OCc1ccc(C(=O)O)cc1,2.6,4.3,0.1,-0.4,2.7,81.9*
Cc1nnc(NC2CCCCC2)[nH]c1=O,2.8,3.7,0.8,0.3,.,-8.9
CC1=C(C#N)C(c2cccnc2)C2=C(N1)c1ccccc1C2=O (stereo not given),1.0,2.0,2.7,-0.6,-2.3,-4.0
COC(=O)Cc1c(C)c2ccc(OCc3nn[nH]n3)c(C)c2oc1=O,3.1,1.3,-4.3,-3.4,-1.4,-8.9
Cc1cc(F)ccc1S(=O)(=O)Nc1ccc(O)c(Sc2ncn[nH]2)c1,.,.,-4.2,.,.,.
N=c1ccn(Cc2ccc(Cl)cc2)cc1,2.6,67.6*,-4.8,91.8*,1.5,-14.6
Cc1c(Cl)cccc1NS(=O)(=O)c1ccc(-c2ccc(=O)[nH]n2)o1,.,.,-0.8,.,.,.
CCC(C)[C@@H](N)C(=O)N/N=C/c1cccc2nccnc12 (stereo not given in full),.,-4.1,6.2,3.8,-1.5,.
CCCCC1=NN(C(=O)c2ccco2)C(O)(C(F)(F)F)C1 (stereo not given),15.1*,3.7,3.2,0.0,13.2,-4.4
COc1ccc(NC(=O)/C(C#N)=C\C=C\c2ccco2)cc1,19.2*,3.6,3.6,4.1,8.8,4.8
O=C(N/N=C\c1cc(Cl)ccc1O)c1ccc(S(=O)(=O)N2CCCCC2)cc1,5.2,4.5,1.8,-2.9,3.6,73.0*
O=[N+]([O-])c1ccc(Cl)cc1Sc1nc2ccccc2o1,3.5,-1.1,-0.4,-3.7,-1.4,13.7
CC1(C)Cc2nc3sc4c(=O)n(CC(=O)NCc5ccco5)cnc4c3cc2CO1,31.7*,3.5,3.2,0.3,0.6,-18.4
O=C1CCC(=O)N1c1ccc(-c2nc3ccccc3s2)cc1,2.5,88.6*,-2.2,2.3,-4.4,-106.7
c1ccc(Cn2nnc3c(N4CCCCCC4)ncnc32)cc1,1.3,4.0,5.4,2.6,-3.5,4.7
Oc1ccc(/C=N/N=C(c2ccccc2)c2ccccc2)c(O)c1O,3.9,1.6,-22.2,-4.3,-1.8,48.7*
O=C(COc1ccccc1F)Nc1ccc2c(c1)OCCO2,.,.,3.7,.,.,.
COc1ccc(N2C(N)=NC(N)=NC23CCCC3)cc1,4.3,63.9*,-3.7,56.7*,0.8,20.6
SMILES,MT stabilizer,BaF3 parental,IEC-6 tox,Ba/F3 V617F tox,bCat nuc transl,APP transl inh
Cc1ccc(C)c(Nc2nc3ccccc3n3cnnc23)c1,.,.,-6.9,.,.,.
Cc1nc2ccccc2c2oc(C(=O)NCCCN3CCCC(C)C3)cc12 (stereo not given),.,.,1.9,.,.,.
O=C1NC(=Nc2ccc(O)cc2)S/C1=C\C=C\c1ccco1,.,60.5*,-2.2,75.0*,13.3,.
COc1ccc(S(=O)(=O)N(CC(=O)NCC2CCCO2)C2CCCCC2)cc1OC (stereo not given),.,.,-3.7,.,.,.
CCCCCCC(C)OC(=O)c1ccccc1C(=O)O (stereo not given),.,-0.7,-4.1,-0.8,-2.2,.
Fc1ccccc1CNc1ncnc2sccc12,.,.,16.0,.,.,.
CC(=O)O[C@H]1C(=O)[C@@]2(C)[C@H]([C@H](OC(=O)c3ccccc3)[C@]3(O)C[C@H](OC(=O)[C@H](O)C(NC(=O)c4ccccc4)c4ccccc4)C(C)=C1C3(C)C)[C@]1(OC(C)=O)CO[C@@H]1C[C@@H]2O (stereo not given in full),.,.,.,.,69.1*,.
Cc1ccc(C(C)C)c(OCC(=O)N/N=C2\CC(=O)CC(C)(C)C2)c1,.,.,4.8,.,.,.
COc1ccc(Nc2ncnc3sccc23)cc1OC,.,.,3.3,.,.,.
Oc1ccccc1N=Cc1ccc[nH]1,3.9,5.3,4.5,-1.1,-2.5,14.6
Cc1cc(F)c(F)c(C(=O)N2CCOCC2)c1Cl,4.2,5.1,2.1,2.8,-1.7,-1.7
O=C(Nc1nc(-c2ccncc2)cs1)c1ccco1,3.5,6.9,-2.4,-1.5,-2.0,-7.5
OC(COc1ccccc1)CN1CCCCCC1 (stereo not given),1.9,80.8*,10.7,-0.1,-0.1,-13.3
Cc1ccc(NC(=S)NCCN(C2CCCCC2)C2CCCC2)cc1,2.1,11.0,8.1,11.1,-0.6,-8.1
COc1cccc(C2=NOC(C(=O)NCc3ccco3)C2)c1 (stereo not given),10.2,0.6,3.0,-4.8,.,8.3
c1ccc(-c2nnc3sc(-c4csc5c4CCCC5)nn23)cc1,20.8*,-0.2,-2.0,-0.7,-0.1,-2.1
N=c1ccn(Cc2cccc(Cl)c2)cc1,4.2,66.0*,5.3,88.0*,1.7,-5.7
CCOC(=O)C1CCCN(Cc2cc(=O)oc3cc(C)c(C)cc23)C1 (stereo not given),1.7,82.2*,-0.6,2.2,-2.6,9.3
O=C(O)c1ccc(CNC(=O)C2CCCN2C(=O)OCc2ccccc2)cc1 (stereo not given),.,.,-5.9,.,.,.
Cc1ccc(-c2cc(-c3ccc4c(c3)OCO4)c(C#N)c(N)n2)o1,58.9*,2.6,-4.6,0.6,2.4,-1.7
COc1ccc(/C=C2\C(=O)NCC(=O)N2Cc2ccccc2)cc1,32.0*,3.1,15.6,0.0,-2.3,-5.5
COc1cc2c(cc1OC)CN(C(=O)c1ccc3nc[nH]c3c1)CC2,17.9*,13.0,7.1,4.9,82.3*,-14.7
O=C(O)c1c(-c2ccc(Cl)cc2)cn2ccccc12,1.6,53.2*,1.3,-2.8,-1.2,-15.8
COc1ccc(OC)c(NS(=O)(=O)c2ccc(Cl)s2)c1,13.4,2.7,0.0,-1.5,-2.2,-0.1
C=CCN(CC(=O)NCC1CCCO1)C(=O)CCC(=O)Nc1cc(C)on1 (stereo not given),2.9,92.9*,-0.6,-4.0,-4.9,0.6
C=CCn1c(=O)c(C(=O)NCCN(CC)CC)c(O)c2ccccc21,3.6,46.5*,6.2,-1.2,-3.0,-1.9
COc1ccccc1/C=C/C=N/n1c(-c2n[nH]c3c2CCC3)n[nH]c1=S,.,5.9,1.4,2.6,61.8*,.
CCN(CC)CCSc1nnc2c3cc(C)ccc3n(Cc3ccccc3)c2n1,.,32.8*,1.5,24.5*,1.4,.
